bIAP inhibitor = blocks bovine intestinal alkaline phosphatase activity | 190,000 tested, under 10 active | purified bovine IAP, CDP-star luminescence, 30 min | inhibition, % at 20 µM;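 active = over 50% inhibition of intestinal alkaline phosphatase at 20 µM in the single-dose screen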
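Assay system: bovine IAP enzyme; medium: DEA buffer 100 mM, pH 9.8, with MgCl2 1.0 mM, ZnCl2 0.02 mM; doses: 20 µM single dose; incubation: enzyme reaction for 30 min at room temperature; detection: CDP-star luminescence signal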
mIAP block = blocks mouse intestinal alkaline phosphatase | inhibition, % at 10 µM | 330,000 tested, 0.2% active | purified mouse IAP, CDP-Star luminescence, 30 min;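 active = inhibition of at least 40% at 10 µM in the primary screen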
hIAP activ = increases human intestinal alkaline phosphatase activity. 330,000 tested, 0.16% active. purified human IAP, CDP-Star luminescence, 30 min; active compounds read high; 1 = vehicle-only enzyme, 0 = enzyme-free background. AID 2524. activation factor at 10 µM. P09923;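 active = activation factor of the enzyme at least 2-fold when tested at 20 µM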
Target sequence (P09923 whole entry, looked up): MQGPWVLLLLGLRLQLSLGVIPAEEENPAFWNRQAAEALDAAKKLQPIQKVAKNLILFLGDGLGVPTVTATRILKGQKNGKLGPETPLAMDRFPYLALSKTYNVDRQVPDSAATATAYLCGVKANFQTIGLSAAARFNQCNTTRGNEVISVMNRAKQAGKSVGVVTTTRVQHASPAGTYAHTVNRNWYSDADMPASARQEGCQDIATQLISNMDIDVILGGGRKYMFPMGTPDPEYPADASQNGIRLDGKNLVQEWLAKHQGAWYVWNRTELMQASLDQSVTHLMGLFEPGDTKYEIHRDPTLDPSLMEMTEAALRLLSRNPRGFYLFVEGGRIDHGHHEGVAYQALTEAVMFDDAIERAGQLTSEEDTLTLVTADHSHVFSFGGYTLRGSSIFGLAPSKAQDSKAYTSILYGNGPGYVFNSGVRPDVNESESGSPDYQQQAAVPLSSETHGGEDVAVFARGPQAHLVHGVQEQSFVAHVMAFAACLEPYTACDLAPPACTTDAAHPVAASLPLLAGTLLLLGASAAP
mIAP activ = increases mouse intestinal alkaline phosphatase activity; muIAP, CDP-Star luminescence, 30 min; active compounds read high; 1 = vehicle-only enzyme signal, 0 = enzyme-free wells; activation factor at 10 µM; 330,000 tested, 0.24% active; AID 2805;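 active = activation factor of at least 2 at 20 µM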
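System: Mouse IAP enzyme | Also added: CDP-Star substrate | Dosing: Compounds dispensed in DMSO | Schedule: 30 min enzyme-substrate-compound incubation at room temperature | Technique: Chemiluminescence readout | Control set: DMSO-only wells and no-enzyme negative control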
hIAP inh = human IAP inhibition; inhibition, % at 10 µM; P09923; 330,000 tested, 0.12% active; purified IAP, CDP-Star luminescence, 30 min; AID 2544;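 active = inhibition reaching a set limit with compound at 10 µM in the primary screen, cut at about 35% in these data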
bIAP act = intestinal alkaline phosphatase (bovine) activation | purified bovine IAP, CDP-star luminescence, 30 min; active compounds read high; fold of DMSO-control signal, blank-subtracted | activation factor at 20 µM | 200,000 tested, 0.17% active | AID 1016;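 active = activation factor of 2 or more at 20 µM, a signal rise over negative controls twice the positive control's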
mIAP inh confirm = mouse IAP inhibition confirmation; shares compounds with mIAP block; purified mouse IAP, CDP-Star luminescence, 30 min; inhibition, % at 10 µM; 11,000 tested, 4.7% active;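 active = inhibition of at least 40% at 10 µM in either of the two replicates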
Numbers stand for hits; . = inactive; / = no result given; ! = repeats disagree. In the library only some 0.72% were active in any assay of this set; here they are far more common.

SMILES | bIAP inhibitor | mIAP block | hIAP activ | mIAP activ | hIAP inh | bIAP act | mIAP inh confirm
Cc1csc(NC(=O)CSc2sc3c(O)cc(=O)[nH]c3c2C#N)n1 | / | 46.9 | . | . | . | / | 68.4
Cc1cc(C)cc(C(=O)N(NC(=O)Nc2ccc(Cl)cc2)C(C)(C)C)c1 | . | . | . | 4.3 | . | . | .
O=C(/C=C/c1ccco1)NC(=S)Nc1ccccc1O | . | 46 | . | . | . | . | 54
CC/C(C)=N/Nc1nc2c(c(=O)[nH]c(=O)n2C)n1CCc1ccccc1 | . | 41 | . | . | . | . | 47
COc1ccccc1/C=C/C=N/n1c(-c2ccco2)n[nH]c1=S | / | . | . | . | . | / | /
CCn1c(SCC(=O)c2ccc(O)c(O)c2)nnc1-c1ccccc1OC | . | 44 | . | . | . | . | 63
COc1ccc(NC(=S)NC(=O)/C=C/c2ccco2)c(OC)c1 | / | . | . | . | . | / | /
COc1cc(NS(=O)(=O)c2ccc(NC(=S)NC(=O)/C=C/c3ccco3)cc2)ncn1 | . | 42 | . | . | . | . | 64
O=C(COc1ccccc1Cl)NNC(=O)c1ccc(-n2cncn2)c([N+](=O)[O-])c1 | / | . | . | . | . | / | /
Cc1cc2nc(C)n(CCCNC(=O)Nc3cccc4ccccc34)c2cc1C | . | . | . | 2.56 | . | 2.7 | .
Cc1ccc(S(=O)(=O)N2C[C@@H]3[C@H]4CC[C@H](C4)[C@@H]3[C@@H](C)[C@@H]2C2CCCCC2=O)cc1 (stereo partly specified) | / | . | / | . | / | / | /
O=c1c2c3c(sc2[nH]c(=S)n1Cc1ccco1)CCC3 | / | 59 | . | . | . | / | 64
CC(C)c1ccc(S(=O)(=O)Nc2ccc(O)c(Sc3ncn[nH]3)c2)cc1 | / | . | . | . | . | / | /
O=C(O)CNS(=O)(=O)c1ccc2c3c(cccc13)C(=O)N2 | / | 48 | . | . | . | / | 49
COC(=O)c1nnn(-c2nonc2N)c1CSc1nc2ccccc2s1 | . | . | . | . | . | . | /
CCN(CC)CCNC(=O)c1ccc(NC(=O)Nc2cccc3ccccc23)cc1 | / | . | . | 3.1 | . | / | .
O=C(Cc1ccc(Cl)cc1)Nc1cccc(S(=O)(=O)N2CCCCC2)c1 | / | . | . | 2.1 | . | / | /
CC(=O)NC(CC(=O)OCC(=O)Nc1ccc2c(c1)OCO2)c1ccccc1 (stereo unspecified) | / | . | . | . | . | / | /
Cc1ccc(CNS(=O)(=O)c2cc3c4c(c2)C(C)C(=O)N4CCC3)cc1 (stereo unspecified) | / | . | . | . | . | / | /
O=C(NN1C(=O)/C(=C\c2ccc(O)c([N+](=O)[O-])c2)SC1=S)c1ccccc1Cl | / | 44 | . | . | . | / | 49
C=CCSC1=N/C(=C\C=C\c2ccco2)C(=O)S1 | . | 53 | . | . | . | . | 65
COc1ccc(C(=O)OCC(=O)NC2CCCCCC2)cc1OC | / | 58 | . | . | . | / | 71
O=C(NCc1ccc2c(c1)OCO2)c1cc2c(s1)CSC2 | . | 44.9 | . | . | . | . | 59.1
COc1ccc(CCN2C(=O)/C(=C\c3ccco3)SC2=S)cc1OC | . | 42 | . | . | . | . | 45
O=C1/C(=C\c2ccc(O)cc2)SC(=S)N1/N=C/c1ccc(O)cc1 | / | 49 | . | . | . | / | 57
SMILES | bIAP inhibitor | mIAP block | hIAP activ | mIAP activ | hIAP inh | bIAP act | mIAP inh confirm
CN(C)S(=O)(=O)c1cccc(COc2ncnc3c(Cl)cc(Cl)cc23)c1 | / | . | . | . | . | / | /
S=c1[nH]nc(-c2cc(-c3ccccc3)n[nH]2)n1/N=C/C=C/c1ccco1 | / | 48 | . | . | . | / | 47
CCCCOc1ccc(NC2=NC3(CCCCC3)N=C(N)N2)cc1 | . | . | . | 4.8 | . | 4.6 | .
O=C1C2CCCN2C(=S)N1c1cc(Cl)ccc1Cl (stereo unspecified) | / | . | . | . | . | / | /
O=C(CCN1C(=O)/C(=C/c2ccco2)SC1=S)Nc1ccc(C(=O)O)c(O)c1 | / | 62 | . | . | . | / | 78
COc1ccc(N(CC(=O)Nc2ccccc2C(F)(F)F)C2=NC3CS(=O)(=O)CC3S2)cc1 (stereo unspecified) | / | . | . | . | . | / | /
C[N+]1(CN2C(=O)C3C4C=CC(C4)C3C2=O)CCCCC1 (stereo unspecified) | / | . | . | . | . | / | /
CC(OC(=O)c1ccc(CN2CCCC2=O)cc1)C(=O)Nc1ccc(Cl)cc1 (stereo unspecified) | / | . | . | . | . | / | /
Cc1ccc(C)c(NC(=O)CCC(=O)NNC(=S)Nc2ccccc2)c1 | . | . | . | . | . | . | /

Screening data deposited in PubChem by Sanford-Burnham Center for Chemical Genomics.
